Where “and” joins values, the source holds several entries; their conditions need not be identical. Identical values can stand only once. Calls of active or inactive are those of the source. No cut-off for these calls is given here.

The first experiment concerns the target T1, C-C chemokine receptor type 2 (Homo sapiens, UniProt P41597). As to the kind of experiment: Displacement of [3H]-CCR2-RA-[R] from human TEV protease site linked CCR2b expressed in human U20S cell membranes co-expressing Gal4-VP16 transcription factor after 120 mins by scintillation spectrometry. Particulars: read-out: Ki. A general note: Loss of bound radioactivity is the signal in a displacement assay; it reports binding, not function.
Target sequence in this assay (P41597 whole entry, the tested form may be a part): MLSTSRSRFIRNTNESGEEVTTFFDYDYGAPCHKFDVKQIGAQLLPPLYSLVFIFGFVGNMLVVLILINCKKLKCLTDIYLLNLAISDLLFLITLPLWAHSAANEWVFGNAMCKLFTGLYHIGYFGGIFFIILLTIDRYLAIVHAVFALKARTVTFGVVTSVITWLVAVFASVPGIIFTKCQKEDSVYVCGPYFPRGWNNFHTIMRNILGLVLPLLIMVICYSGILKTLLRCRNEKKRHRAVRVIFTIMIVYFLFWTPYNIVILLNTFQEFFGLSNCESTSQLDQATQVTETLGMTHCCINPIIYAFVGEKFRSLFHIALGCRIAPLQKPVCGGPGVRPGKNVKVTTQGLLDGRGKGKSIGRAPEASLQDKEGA
For the compound `CC(=O)C1=C(O)C(=O)N(c2ccc(C)cc2F)C1C1CCCCC1` (stereo not drawn), the Ki stood at 37 nM.
On the same count and under the same terms, the figure for `CC(=O)C1=C(O)C(=O)N(c2ccc(Br)cc2F)C1C1CCCCC1` (stereo not drawn) is 6 nM; for `CC(=O)C1=C(O)C(=O)N(c2ccc(C)cc2)C1c1ccc(Cl)cc1` (stereo not drawn) it is 207 nM.
Same read-out and setting: under `CC(=O)C1=C(O)C(=O)N(c2ccc(Br)cc2F)C1c1cccc(Br)c1` (stereo not drawn) stands 216 nM; under `CC(=O)C1=C(O)C(=O)N(c2ccc(C)c(C)c2)C1C1CCCCC1` (stereo not drawn), 18 nM.
Same read-out and setting: the figure for `CC(=O)C1=C(O)C(=O)N(c2ccc(C)cc2)C1C1CCCCCC1` (stereo not drawn) is 96 nM; for `CC(=O)C1=C(O)C(=O)N(c2cccc(C(F)(F)F)c2)C1C1CCCCC1` (stereo not drawn) it is 305 nM; for `CC(=O)C1=C(O)C(=O)N(c2ccc(C)cc2)C1c1ccc(Br)cc1` (stereo not drawn) it is 214 nM.
In the case of `CCCCC(=O)C1=C(O)C(=O)N(c2ccc(C)cc2)C1C1CCCCC1` (stereo not drawn), the Ki was 158 nM.
Still for that read-out and setting: under `CC(=O)C1=C(O)C(=O)N(c2cccc(C)c2)C1C1CCCCC1` (stereo not drawn) stands 265 nM; under `CC(=O)C1=C(O)C(=O)N(c2cccc(Cl)c2)C1C1CCCCC1` (stereo not drawn), 239 nM.
Still for that read-out and setting: the figure for `O=C(C1=C(O)C(=O)N(c2ccc(Br)cc2F)C1C1CCCCC1)c1ccccc1` (stereo not drawn) is 66 nM.
Same read-out and setting: the figure for `CCc1ccc(N2C(=O)C(O)=C(C(C)=O)C2C2CCCCC2)cc1` (stereo not drawn) is 66 nM; for `O=C(C1=C(O)C(=O)N(c2ccc(Br)cc2F)C1C1CCCCC1)C1CC1` (stereo not drawn) it is 15 nM.
For the compound `Cc1ccc(N2C(=O)C(O)=C(C(=O)C(C)C)C2C2CCCCC2)cc1` (stereo not drawn), the Ki was 316 nM.
Still for that read-out and setting: under `CC(=O)C1=C(O)C(=O)N(c2ccc(Cl)cc2)C1C1CCCCC1` (stereo not drawn) stands 19 nM; under `CC(=O)C1=C(O)C(=O)N(c2ccc(C)c(F)c2)C1C1CCCCC1` (stereo not drawn), 57 nM; under `CCCC(=O)C1=C(O)C(=O)N(c2ccc(C)cc2)C1C1CCCCC1` (stereo not drawn), 144 nM.
As to `Cc1ccc(N2C(=O)C(O)=C(C(=O)C3CC3)C2C2CCCCC2)cc1` (stereo not drawn), the Ki came out at 160 nM.

Staying with this experiment, now noted: read-out: pKi (converted).
Consider `CC(=O)C1=C(O)C(=O)N(c2cccc(C(F)(F)F)c2)C1C1CCCCC1` (stereo not drawn), for which the Ki was 288 nM.
On the same count and under the same terms, under `CCCCC(=O)C1=C(O)C(=O)N(c2ccc(C)cc2)C1C1CCCCC1` (stereo not drawn) stands 155 nM; under `CCc1ccc(N2C(=O)C(O)=C(C(C)=O)C2C2CCCCC2)cc1` (stereo not drawn), 64.6 nM.
`CCCC(=O)C1=C(O)C(=O)N(c2ccc(C)cc2)C1C1CCCCC1` (stereo not drawn): the Ki is 138 nM.

Another experiment concerns the target T2, C-C chemokine receptor type 1 (Homo sapiens) (UniProt P32246).
T2 sequence (whole entry): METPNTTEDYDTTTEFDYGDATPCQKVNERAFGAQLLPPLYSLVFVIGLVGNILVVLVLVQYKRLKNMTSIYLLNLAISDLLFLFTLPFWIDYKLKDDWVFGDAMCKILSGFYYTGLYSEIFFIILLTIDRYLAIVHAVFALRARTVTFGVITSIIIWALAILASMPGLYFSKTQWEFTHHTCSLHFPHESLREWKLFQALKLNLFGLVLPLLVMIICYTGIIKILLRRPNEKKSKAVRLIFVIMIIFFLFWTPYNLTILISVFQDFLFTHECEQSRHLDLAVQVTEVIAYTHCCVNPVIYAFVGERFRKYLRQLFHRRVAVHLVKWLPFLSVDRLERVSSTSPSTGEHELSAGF
As to the kind of experiment: Displacement of [3H]-CCR2-RA-[R] from human TEV protease site linked CCR1 expressed in human U20S cell membranes co-expressing Gal4-VP16 transcription factor at 1 uM after 120 mins by scintillation spectrometry relative to control.
Conditions: not given
What is called inhibition is the relative decrease from the control value, in per cent. The compound `CC(=O)C1=C(O)C(=O)N(c2cccc(C(F)(F)F)c2)C1C1CCCCC1` (stereo not drawn) came in with an inhibition of 25%.

A further experiment deals with T3, C-C chemokine receptor type 1 (Homo sapiens, UniProt P32246).
T3 sequence (P32246 whole entry): T2 sequence (whole entry)
As to the kind of experiment: Antagonist activity at human TEV protease site linked CCR1 expressed in human U20S cell membranes co-expressing Gal4-VP16 transcription factor assessed as reduction in CCL3-induced G-protein activation preincubated for 30 mins in presence of CCL3 followed by incubation of 90 mins by [35S]GTPgammaS binding assay. The settings on record: read-out: IC50. In kind it is functional. In outline: (§1)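 Stably transfected U2OS membranes (10 μg; human CCR1 or CCR2b) in 50 mM Tris-HCl pH 7.4 with 5 mM MgCl2, 100 mM NaCl, 1 mM EDTA, 0.05% BSA, 10 μM GDP and 10 μg saponin. Preincubated with graded compound plus 8 nM CCL3 (CCR1) or 20 nM CCL2 (CCR2), then 0.3 nM [35S]GTPγS for 90 min at 25 °C.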
Background: GTPγS resists hydrolysis and so accumulates on activated G proteins.
Take `CC(=O)C1=C(O)C(=O)N(c2ccc(Br)cc2F)C1C1CCCCC1` (stereo not drawn): the IC50 is 590 nM.
The same measure, in the same setting: under `O=C(C1=C(O)C(=O)N(c2ccc(Br)cc2F)C1C1CCCCC1)C1CC1` (stereo not drawn) stands 950 nM.

The same experiment, now with this note: read-out: pIC50 (converted).
For the compound `CC(=O)C1=C(O)C(=O)N(c2ccc(Br)cc2F)C1C1CCCCC1` (stereo not drawn), the IC50 is 550 nM.
Still for that read-out and setting: the figure for `O=C(C1=C(O)C(=O)N(c2ccc(Br)cc2F)C1C1CCCCC1)C1CC1` (stereo not drawn) is 933 nM.

The target of the next experiment is T1, C-C chemokine receptor type 2. As to the kind of experiment: Antagonist activity at human TEV protease site linked CCR2b expressed in human U20S cell membranes co-expressing Gal4-VP16 transcription factor assessed as reduction in CCL2-induced G-protein activation preincubated for 30 mins in presence of CCL2 followed by incubation of 90 mins by [35S]GTPgammaS binding assay. In kind it is functional. The settings on record: read-out: IC50. In outline:
as §1
Target sequence in this assay (P41597 whole entry, the tested form may be a part): as the sequence (P41597 whole entry, the tested form may be a part) above
Consider `CC(=O)C1=C(O)C(=O)N(c2ccc(Br)cc2F)C1C1CCCCC1` (stereo not drawn), for which the IC50 was 30 nM.
On the same count and under the same terms, under `O=C(C1=C(O)C(=O)N(c2ccc(Br)cc2F)C1C1CCCCC1)C1CC1` (stereo not drawn) stands 330 nM.

The same experiment, now with this note: read-out: pIC50 (converted).
As for `O=C(C1=C(O)C(=O)N(c2ccc(Br)cc2F)C1C1CCCCC1)C1CC1` (stereo not drawn), the IC50 was 288 nM.

The species entered for another experiment is Homo sapiens. As to the kind of experiment: Selectivity ratio of IC50 for human TEV protease site linked CCR1 expressed in human U20S cell membranes co-expressing Gal4-VP16 transcription factor to IC50 for human TEV protease site linked CCR2b expressed in human U20S cell membranes co-expressing Gal4-VP16 transcription factor. In kind it is cell-based.
Conditions: not given
As for `CC(=O)C1=C(O)C(=O)N(c2ccc(Br)cc2F)C1C1CCCCC1` (stereo not drawn), the Ratio IC50 amounted to 19.
The same measure, in the same setting: under `O=C(C1=C(O)C(=O)N(c2ccc(Br)cc2F)C1C1CCCCC1)C1CC1` (stereo not drawn) stands 3.

A further experiment deals with T1, C-C chemokine receptor type 2. As to the kind of experiment: Inverse agonist activity at human TEV protease site linked CCR2b expressed in human U20S cell membranes co-expressing Gal4-VP16 transcription factor assessed as decrease in basal activity at 100 uM after 90 mins in presence of GDP by [35S]GTPgammaS binding assay relative to control. In kind it is functional.
Conditions: not given
In outline: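 Basal G-protein activation on human CCR2b U2OS membranes (10 μg) plus 10 μg saponin and 10 μM GDP, pH 7.4 Tris buffer with NaCl, EDTA and BSA, no CCL2. Compound preincubated 30 min at 25 °C, then 90 min with 0.3 nM [35S]GTPγS. Bound label measured after filtration; change from basal.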
Target sequence in this assay (P41597 whole entry, looked up, the tested form may be a part): as the sequence (P41597 whole entry, the tested form may be a part) above
As to `O=C(C1=C(O)C(=O)N(c2ccc(Br)cc2F)C1C1CCCCC1)C1CC1` (stereo not drawn), the Imax came to 27%.

For the next experiment, the target named is T2, C-C chemokine receptor type 1 (Homo sapiens). As to the kind of experiment: Inverse agonist activity at human TEV protease site linked CCR1 expressed in human U20S cell membranes co-expressing Gal4-VP16 transcription factor assessed as decrease in basal activity after 90 mins in presence of 1 uM GDP by [35S]GTPgammaS binding assay relative to control. In kind it is functional.
Conditions: not given
In outline: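 Basal [35S]GTPγS binding on human CCR1 U2OS membranes (10 μg) with saponin, in Tris/MgCl2/NaCl/EDTA/0.05% BSA, pH 7.4, without chemokine. Compound was tested at 100 μM with GDP at 1, 10 or 20 μM. Preincubation was 30 min at 25 °C, then 90 min after adding 0.3 nM [35S]GTPγS. Filtration and scintillation read-out; decrease versus basal.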
With `CC(=O)C1=C(O)C(=O)N(c2ccc(Br)cc2F)C1C1CCCCC1` (stereo not drawn), the outcome was Active.
On the same count and under the same terms, the entry for `O=C(C1=C(O)C(=O)N(c2ccc(Br)cc2F)C1C1CCCCC1)C1CC1` (stereo not drawn) is “Active”.

A further experiment concerns the target T3, C-C chemokine receptor type 1. As to the kind of experiment: biochemical.
Conditions: not given
Turning to `CC(=O)C1=C(O)C(=O)N(c2ccc(C)cc2F)C1C1CCCCC1` (stereo not drawn), the Ki was 27.5 nM and 29 nM.
In the case of `CC(=O)C1=C(O)C(=O)N(c2ccc(C)cc2)C1c1ccc(Cl)cc1` (stereo not drawn), the Ki was found to be 67 nM.
On the same count and under the same terms, under `CC(=O)C1=C(O)C(=O)N(c2ccc(Br)cc2F)C1c1cccc(Br)c1` (stereo not drawn) stands 65 nM.
Still for that read-out and setting: the figure for `CC(=O)C1=C(O)C(=O)N(c2ccc(C)c(C)c2)C1C1CCCCC1` (stereo not drawn) is 43 nM; for `CC(=O)C1=C(O)C(=O)N(c2ccc(C)cc2)C1C1CCCCCC1` (stereo not drawn) it is 56 nM; for `CC(=O)C1=C(O)C(=O)N(c2ccc(C)cc2)C1c1ccc(Br)cc1` (stereo not drawn) it is 85.1 nM and 87 nM.
Still for that read-out and setting: under `CCCCC(=O)C1=C(O)C(=O)N(c2ccc(C)cc2)C1C1CCCCC1` (stereo not drawn) stands 31 nM; under `CC(=O)C1=C(O)C(=O)N(c2cccc(C)c2)C1C1CCCCC1` (stereo not drawn), 500 nM.
Consider `CC(=O)C1=C(O)C(=O)N(c2cccc(Cl)c2)C1C1CCCCC1` (stereo not drawn), for which the Ki is 525 nM and 541 nM.
Regarding `O=C(C1=C(O)C(=O)N(c2ccc(Br)cc2F)C1C1CCCCC1)c1ccccc1` (stereo not drawn), the Ki came to 28 nM.
Still for that read-out and setting: the figure for `CCc1ccc(N2C(=O)C(O)=C(C(C)=O)C2C2CCCCC2)cc1` (stereo not drawn) is 168 nM.
`O=C(C1=C(O)C(=O)N(c2ccc(Br)cc2F)C1C1CCCCC1)C1CC1` (stereo not drawn) displayed a Ki of 5 nM.
Same read-out and setting: the figure for `Cc1ccc(N2C(=O)C(O)=C(C(=O)C(C)C)C2C2CCCCC2)cc1` (stereo not drawn) is 40.7 nM and 42 nM.
Still for that read-out and setting: under `CC(=O)C1=C(O)C(=O)N(c2ccc(Cl)cc2)C1C1CCCCC1` (stereo not drawn) stands 38.9 nM and 40 nM; under `CC(=O)C1=C(O)C(=O)N(c2ccc(C)c(F)c2)C1C1CCCCC1` (stereo not drawn), 47.9 nM and 49 nM.
Same read-out and setting: under `CCCC(=O)C1=C(O)C(=O)N(c2ccc(C)cc2)C1C1CCCCC1` (stereo not drawn) stands 29 nM.
Take `Cc1ccc(N2C(=O)C(O)=C(C(=O)C3CC3)C2C2CCCCC2)cc1` (stereo not drawn): the Ki is 18.2 nM and 19 nM.

Values taken from ChEMBL document CHEMBL4371011, “Pyrrolone Derivatives as Intracellular Allosteric Modulators for Chemokine Receptors: Selective and Dual-Targeting Inhibitors of CC Chemokine Receptors 1 and 2” (J Med Chem, 2018).
